Results on 22 compounds are retold here after ChEMBL document CHEMBL1125559, “Analogues of platelet activating factor. 7. Bis-aryl amide and bis-aryl urea receptor antagonists of PAF” (J Med Chem, 1992).

The structures appear in SMILES notation.

Data set [1] concerns Mus musculus. In words: Compound was evaluated for PAF-induced lethality in mouse (intraperitoneally at a dose of 1.0 mg/kg in saline 0.5 hr before lethal intravenous PAF challenge 75-150 mg/kg); 11/13. The format is ADME, organism-based. Details: dose 1 mg/kg. The settings on record: in vivo. In a few lines: (§1)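 Female Swiss-Webster mice (20-25 g) received test compound ip in saline (10 mL/Kg); controls got saline alone. The PAF dose was chosen daily from small pilot groups. Survival was scored at 1.5 h and recorded as dead/total.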

Data set [2] is filed under the species Oryctolagus cuniculus. In words: Concentration required to inhibit PAF (5*10e-8 M) induced platelet aggregation in rabbit platelet rich plasma(PRP) by 50%. The format is functional, organism-based. The essentials:
(§2)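 Rabbit PRP came from blood spun at 800 rpm for 15 min at room temperature, with platelet counts of 350 000–550 000/µL. PRP was equilibrated 1–2 min at 37 °C in an aggregometer. It was preincubated 5 min with test compound (final 10^-8 to 10^-5 M; methanol stock diluted in saline) or saline, then challenged with L-C16-PAF. IC50 was taken from concentration–response curves of aggregation magnitude and averaged over separate determinations.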

Data set [3] has as its system Mus musculus. The data set can be described thus: Compound was evaluated for PAF-induced lethality in mouse (intraperitoneally at a dose of 1.0 mg/kg in saline 0.5 hr before lethal intravenous PAF challenge 75-150 mg/kg). It is filed as ADME, organism-based. Details: dose 1 mg/kg, route intraperitoneal. As to conditions: in vivo. In a few lines:
as §1

Data set [4] concerns Mus musculus. In words: Compound was evaluated for PAF-induced lethality in mouse (intraperitoneally at a dose of 1.0 mg/kg in saline 0.5 hr before lethal intravenous PAF challenge 75-150 mg/kg); 2/10. The format is ADME, organism-based. Details: dose 1 mg/kg. As to conditions: in vivo. In a few lines:
as §1

For data set [5], the system named is Mus musculus. The data set can be described thus: Compound was evaluated for PAF-induced lethality in mouse (intraperitoneally at a dose of 1.0 mg/kg in saline 0.5 hr before lethal intravenous PAF challenge 75-150 mg/kg); 5/12. As to conditions: in vivo. It is filed as ADME, organism-based. Details: dose 1 mg/kg, route intravenous. The essentials: as §1
Data set [6] has as its system Mus musculus. The data set can be described thus: Compound was evaluated for PAF-induced lethality in mouse (intraperitoneally at a dose of 1.0 mg/kg in saline 0.5 hr before lethal intravenous PAF challenge 75-150 mg/kg); 14/24. The format is ADME, organism-based. Details: dose 1 mg/kg. The settings on record: in vivo. In a few lines:
as §1

The species entered for data set [7] is Oryctolagus cuniculus. In words: Concentration required to inhibit PAF (1*10e-7 M) induced platelet aggregation in rabbit platelet rich plasma(PRP) by 50%. The format is functional, organism-based. In a few lines: as §2
Data set [8] has as its system Mus musculus. The data set can be described thus: Compound was evaluated for PAF-induced lethality in mouse (intraperitoneally at a dose of 1.0 mg/kg in saline 0.5 hr before lethal intravenous PAF challenge 75-150 mg/kg); 10/17. Details: dose 1 mg/kg. The format is ADME, organism-based. The settings on record: in vivo. The essentials: as §1
Data set [9] deals with Mus musculus. The data set can be described thus: Compound was evaluated for PAF-induced lethality in mouse (intraperitoneally at a dose of 1.0 mg/kg in saline 0.5 hr before lethal intravenous PAF challenge 75-150 mg/kg); 4/12. It is filed as ADME, organism-based. Set-up: dose 1 mg/kg. As to conditions: in vivo. The essentials:
as §1

The subject of data set [10] is Mus musculus. The data set can be described thus: Compound was evaluated number of mouse dead out of total (intraperitoneally at a dose of 1.0 mg/kg in saline 0.5 hr before lethal intravenous PAF challenge 75-150 mg/kg)''; 6/12. Details: dose 1 mg/kg, route intravenous. As to conditions: in vivo. It is filed as ADME, organism-based. In a few lines: as §1
Data set [11] relates to Mus musculus. The data set can be described thus: Compound was evaluated for PAF-induced lethality in mouse (intraperitoneally at a dose of 1.0 mg/kg in saline 0.5 hr before lethal intravenous PAF challenge 75-150 mg/kg); 11/15. The format is ADME, organism-based. Set-up: dose 1 mg/kg. The settings on record: in vivo. The essentials: as §1
The species entered for data set [12] is Oryctolagus cuniculus. The data set can be described thus: Concentration required to inhibit PAF (5*10e-7 M) induced platelet aggregation in rabbit platelet rich plasma(PRP) by 50%. The format is functional, organism-based. The essentials: as §2
Data set [13] has as its system Mus musculus. In words: Compound was evaluated for PAF-induced lethality in mouse (intraperitoneally at a dose of 1.0 mg/kg in saline 0.5 hr before lethal intravenous PAF challenge 75-150 mg/kg); 12/12. The format is ADME, organism-based. Details: dose 1 mg/kg. The settings on record: in vivo. The essentials: as §1
For data set [14], the species on record is Oryctolagus cuniculus. In words: Concentration required to inhibit PAF (5*10e-8 M) induced platelet aggregation in rabbit platelet rich plasma(PRP) by 50% at 10 uM. It is filed as functional.

For orientation: IC50 means the concentration needed to halve the response being measured. Regarding `CCCCCCCCCCCCCCOc1c(CN(C(C)=O)c2cccc(C[n+]3csc(C)c3)c2)cccc1OC.[Br-]`, the Dead/total in the data set on Mus musculus [1] was 11. The compound further showed an IC50 in the data set listed under Oryctolagus cuniculus [2] of 2.5 µM. The Lethality in the data set on Mus musculus [3] was 85%.

In the case of `CCCCCCCCCCCCCCOc1c(C)cccc1CN(C(C)=O)c1cccc(C[n+]2csc(C)c2)c1.[Br-]`, the IC50 in the data set listed under Oryctolagus cuniculus [2] was 3.2 µM. In addition, the Lethality in the data set on Mus musculus [3] was 20%. This compound also returned a Dead/total in the data set with Mus musculus [4] of 2.

In the data set filed under Oryctolagus cuniculus [2], `CCCCCCCCCCCCCCOc1ccc(NC(=O)Nc2cccc(C[n+]3csc(C)c3)c2)cc1` yielded a half-maximal inhibitory concentration (IC50) of 1.5 µM.

In the case of `CCCCCCCCCCCCCCOc1ccc(CCC(=O)Nc2cccc(C[n+]3csc(C)c3)c2)cc1.[Br-]`, the Dead/total in the data set on Mus musculus [5] is 5. In addition, in the data set filed under Oryctolagus cuniculus [2], the 50% inhibitory concentration (IC50) is 7.3 µM. Besides, in the data set on Mus musculus [3], the Lethality turned out to be 50%.

In the data set listed under Oryctolagus cuniculus [2], `CCCCCCCCCCCCCCOc1cccc(CN(C(C)=O)c2cccc(C[n+]3csc(C)c3)c2)c1` showed an IC50 of 0.74 µM.

`CCCCCCCCCCCCCCOc1ccc(CCCN(C(C)=O)c2cccc(C[n+]3csc(C)c3)c2)cc1.[Br-]` came in with a Dead/total in the data set on Mus musculus [6] of 14. In the data set filed under Oryctolagus cuniculus [2], this compound gave a 50% inhibitory concentration (IC50) of 3.1 µM. The Lethality in the data set with Mus musculus [3] came out at 58%.

Compound `CCCCCCCCCCCCCCOc1ccc(CNC(=O)c2cccc(C[n+]3csc(C)c3)c2)cc1` showed an IC50 in the data set filed under Oryctolagus cuniculus [2] of 0.4 µM.

The compound `CCCCCCCCCCCCCCOc1ccc(CN(C(C)=O)c2cccc(C[n+]3csc(C)c3)c2)cc1C(C)(C)C` registered an IC50 in the data set filed under Oryctolagus cuniculus [7] of 0.35 µM.

As for `CCCCCCCCCCCCCCOc1ccc(CNC(=O)c2cccc(C[n+]3csc(C)c3)c2)cc1OC`, the IC50 in the data set listed under Oryctolagus cuniculus [2] was found to be 0.96 µM.

`CCCCCCCCCCCCCCCCOc1ccc(OCC(=O)Nc2ccccc2C[n+]2csc(C)c2)cc1` came in with an IC50 in the data set filed under Oryctolagus cuniculus [2] of 11.2 µM.

On to `CCCCCCCCCCCCCCOc1ccc(CN(C(C)=O)c2cccc(C[n+]3csc(C)c3)c2)cc1Cl.[Br-]`, for which, in the data set listed under Oryctolagus cuniculus [2], half-maximal inhibition (IC50) required 0.13 µM. The compound further had a Lethality with Mus musculus [3] of 59%. The Dead/total in the data set on Mus musculus [8] was 10.

In the data set listed under Oryctolagus cuniculus [2], `CCCCCCCCCCCCCCOc1cc(CN(C(C)=O)c2cccc(C[n+]3csc(C)c3)c2)cc(OC)c1` gave an IC50 of 0.96 µM.

Consider `CCCCCCCCCCCCCCOc1cc(CN(C(C)=O)c2cccc(C[n+]3csc(C)c3)c2)ccc1OC.[Br-]`, for which the Dead/total in the data set on Mus musculus [9] was found to be 4. In the data set listed under Oryctolagus cuniculus [2], this compound showed an IC50 of 0.37 µM. Further, in the data set with Mus musculus [3], the Lethality worked out at 27%.

On to `CCCCCCCCCCCCCCOc1ccc(CC(=O)Nc2cccc(C[n+]3csc(C)c3)c2)cc1.[Br-]`, for which, in the data set with Mus musculus [10], the Dead/total turned out to be 6. The same compound showed an IC50 in the data set listed under Oryctolagus cuniculus [2] of 0.31 µM. Further, the Lethality in the data set on Mus musculus [3] was 50%.

In turn, `CCCCCCCCCCCCCCOc1cc(OC)ccc1CN(C(C)=O)c1cccc(C[n+]2csc(C)c2)c1.[Br-]` yielded a Dead/total with Mus musculus [11] of 11. Besides, half-maximal inhibition in the data set listed under Oryctolagus cuniculus [2] (IC50) required 1.4 µM. The compound also had a Lethality with Mus musculus [3] of 73%.

In turn, `CCCCCCCCCCCCCCOc1ccc(CCN(C(C)=O)c2cccc(C[n+]3csc(C)c3)c2)cc1` had an IC50 in the data set filed under Oryctolagus cuniculus [12] of 4.3 µM.

As to `CCCCCCCCCCCCCCOc1cccc(CC(=O)Nc2cccc(C[n+]3csc(C)c3)c2)c1.[Br-]`, in the data set filed under Oryctolagus cuniculus [2], 0.55 µM corresponded to half-maximal inhibition (IC50). In the data set with Mus musculus [3], the Lethality is recorded as 100%. Further, in the data set on Mus musculus [13], the Dead/total worked out at 12.

For `CCCCCCCCCCCCCCOc1c(OC)cc(CN(C(C)=O)c2cccc(C[n+]3csc(C)c3)c2)cc1OC`, in the data set filed under Oryctolagus cuniculus [2], the half-inhibitory concentration (IC50) worked out at 0.57 µM.

`CCCCCCCCCCCCCCOc1ccc(C(=O)Nc2cccc(C[n+]3csc(C)c3)c2)cc1` displayed an IC50 in the data set filed under Oryctolagus cuniculus [2] of 5.9 µM.

Take `CCCCCCCCCCCCCCOc1cccc(OP(=O)([O-])Oc2cccc(C[n+]3csc(C)c3)c2)c1C(=O)OC`: the Lethality in the data set on Mus musculus [3] came out at 15%.

In the case of `CCCCCCCCCCCCCCOc1ccc(CN(C(C)=O)c2ccc(C[n+]3csc(C)c3)cc2)cc1`, the IC50 in the data set filed under Oryctolagus cuniculus [2] amounted to 2.1 µM.

The term Inhibition denotes how much of the control response was suppressed. `CCCCCCCCCCCCCCOc1cccc(CC(=O)Nc2ccccc2C[n+]2csc(C)c2)c1.[Br-]` had an Inhibition in the data set filed under Oryctolagus cuniculus [14] of 23%.
